Drawing on ChEMBL document CHEMBL3392966, “Antiproliferative activity of synthetic fatty acid amides from renewable resources” (Bioorg Med Chem, 2015), this text covers GI50, LC50 and TGI for three molecules.

The subject of data set [1] is U-251. Description: Antiproliferative activity against human U251 cells after 48 hrs by sulforhodamine B assay. The class given is functional. The conditions noted are these: U-251, 48 h. The method in brief:
(§1)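 Tumor cells grown in RPMI 1640 with 5% fetal bovine serum, with penicillin/streptomycin in experimental cultures. Exposed in 96-well plates to samples in DMSO/RPMI at 0.25, 2.5, 25 and 250 µg/mL, 37 °C, 5% CO2, 48 h. Fixed with 50% trichloroacetic acid before (T0) and after treatment, protein stained with sulforhodamine B and read at 540 nm. GI50, TGI and LC50 in µg/mL from dose-response curves by non-linear regression.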

Data set [2] has as its system MCF7. Description: Antiproliferative activity against human MCF7 cells after 48 hrs by sulforhodamine B assay. It counts as functional. The following applies: MCF7, 48 h. A digest of the protocol:
as §1
(Sulforhodamine B stains cellular protein and so reports cell mass.)

Data set [3] concerns NCI/ADR-RES. Description: Antiproliferative activity against human NCI/ADR-RES cells after 48 hrs by sulforhodamine B assay. The class given is functional. The method in brief: as §1
Data set [4] relates to 786-0. Description: Antiproliferative activity against human 786-0 cells after 48 hrs by sulforhodamine B assay. It counts as functional. The conditions noted are these: 786-0, 48 h. A digest of the protocol:
as §1

The test system of data set [5] is NCI-H460. Description: Antiproliferative activity against human NCI-H460 cells after 48 hrs by sulforhodamine B assay. It counts as functional. The conditions noted are these: NCI-H460, 48 h. A digest of the protocol: as §1
The nature of data set [6]: Antiproliferative activity against human PC3 cells after 48 hrs by sulforhodamine B assay. The conditions noted are these: PC-3, 48 h. It counts as functional. The method in brief:
as §1

A short description of data set [7]: Antiproliferative activity against human OVCAR3 cells after 48 hrs by sulforhodamine B assay. It counts as functional. The conditions noted are these: OVCAR-3, 48 h. The method in brief:
as §1

For data set [8], the system named is HaCaT. Description: Cytotoxicity against human HaCaT cells after 48 hrs by sulforhodamine B assay. The class given is cell-based.
Data set [9] has as its system U-251. Description: Antiproliferative activity against human U251 cells assessed as tumor growth inhibition after 48 hrs by sulforhodamine B assay. The following applies: U-251, 48 h. It counts as functional. The method in brief:
as §1

Data set [10] concerns MCF7. Description: Antiproliferative activity against human MCF7 cells assessed as tumor growth inhibition after 48 hrs by sulforhodamine B assay. The class given is functional. The conditions noted are these: MCF7, 48 h. The method in brief:
as §1

Data set [11] deals with NCI/ADR-RES. Description: Antiproliferative activity against human NCI/ADR-RES cells assessed as tumor growth inhibition after 48 hrs by sulforhodamine B assay. It counts as functional. A digest of the protocol:
as §1

Data set [12] has as its system 786-0. Description: Antiproliferative activity against human 786-0 cells assessed as tumor growth inhibition after 48 hrs by sulforhodamine B assay. It counts as functional. The following applies: 786-0, 48 h. A digest of the protocol: as §1
The subject of data set [13] is NCI-H460. Description: Antiproliferative activity against human NCI-H460 cells assessed as tumor growth inhibition after 48 hrs by sulforhodamine B assay. It counts as functional. The conditions noted are these: NCI-H460, 48 h. The method in brief:
as §1

Data set [14] is described as follows: Antiproliferative activity against human PC3 cells assessed as tumor growth inhibition after 48 hrs by sulforhodamine B assay. The class given is functional. The conditions noted are these: PC-3, 48 h. The method in brief: as §1
The nature of data set [15]: Antiproliferative activity against human OVCAR3 cells assessed as tumor growth inhibition after 48 hrs by sulforhodamine B assay. It counts as functional. The conditions noted are these: OVCAR-3, 48 h. A digest of the protocol:
as §1

The test system of data set [16] is U-251. Description: Cytotoxicity against human U251 cells. It counts as cell-based.
In data set [17] the test system is Vero. Description: Cytotoxicity against african green monkey Vero cells after 48 hrs by sulforhodamine B assay. The class given is cell-based. The conditions noted are these: chlorocebus sabaeus.
Data set [18] has as its system Vero. Description: Cytotoxicity against african green monkey Vero cells assessed as tumor growth inhibition after 48 hrs by sulforhodamine B assay. The conditions noted are these: chlorocebus sabaeus. It counts as cell-based. A digest of the protocol: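 Non-tumor lines (human HaCaT keratinocytes; Vero) in RPMI 1640 with 5% FBS, with penicillin/streptomycin added to experimental cultures. 48 h exposure at 0.25–250 µg/mL (DMSO/RPMI), 37 °C, 5% CO2. TCA fixation at time zero and at end, sulforhodamine B protein stain, absorbance 540 nm. TGI (total growth inhibition) from non-linear regression of the dose-response curve.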

Values after ≈ are worked out from the molar mass of the structure shown.

On to `CCCCCC[C@@H](O)C/C=C\CCCCCCCC(=O)N[C@@H](C)c1ccccc1`, for which the concentration for 50% growth inhibition (GI50) in [1] was found to be 3.6 µg/mL (≈ 8.96 µM); in data set [2] it was 5.1 µg/mL (≈ 12.7 µM); in data set [3], 1.9 µg/mL (≈ 4.73 µM); in [4], 6.7 µg/mL (≈ 16.7 µM); in [5] it was 8.3 µg/mL (≈ 20.7 µM); in [6], 11.7 µg/mL (≈ 29.1 µM). The molecule further displayed a GI50 in data set [7] of 11.1 µg/mL (≈ 27.6 µM). Also, the results for the median lethal concentration (LC50) in data set [8] and in data set [16] were 9.7 µg/mL (≈ 24.2 µM) and 63.6 µg/mL (≈ 158 µM), respectively. Moreover, the concentration for total growth inhibition (TGI) in data set [9] is 13.9 µg/mL (≈ 34.6 µM); in [10], 84.5 µg/mL (≈ 210 µM); in [11], > 250 µg/mL; in data set [12], 60.1 µg/mL (≈ 150 µM); in data set [13], 132 µg/mL (≈ 329 µM); in data set [14], 142 µg/mL (≈ 353 µM). For the same molecule, the TGI in [15] was > 250 µg/mL.
Turning to `CCCCC/C=C\C/C=C\CCCCCCCC(=O)N1CCCC1`, the 50% growth inhibitory concentration (GI50) in data set [1] stood at 4.2 µg/mL (≈ 12.6 µM); in [2], 4.2 µg/mL (≈ 12.6 µM); in data set [3], 4.7 µg/mL (≈ 14.1 µM); in [4], 4.7 µg/mL (≈ 14.1 µM); in data set [5] it was 7 µg/mL (≈ 21 µM); in data set [6], 4.7 µg/mL (≈ 14.1 µM). In data set [7], this molecule displayed a GI50 of 5.7 µg/mL (≈ 17.1 µM). For the same molecule, the median lethal concentration (LC50) in [17] is 13.7 µg/mL (≈ 41.1 µM); in data set [16], 44.4 µg/mL (≈ 133 µM). Besides, the TGI in data set [9] was determined as 12 µg/mL (≈ 36 µM); in [10], 27.5 µg/mL (≈ 82.4 µM); in [11], 7.7 µg/mL (≈ 23.1 µM); in data set [12], 21.9 µg/mL (≈ 65.7 µM); in [13] it was 36.6 µg/mL (≈ 110 µM); in data set [14], 32.6 µg/mL (≈ 97.7 µM). Also, the results for the TGI in data set [15] and in data set [18] were 33.9 µg/mL (≈ 102 µM) and 45.1 µg/mL (≈ 135 µM), respectively.
Consider `CCCCCCCC/C=C\CCCCCCCC(=O)N1CCCC1`, for which the concentration for 50% growth inhibition (GI50) in data set [1] stood at 3.8 µg/mL (≈ 11.3 µM); in data set [2], 5.2 µg/mL (≈ 15.5 µM); in data set [3], 0.2 µg/mL (≈ 0.596 µM); in data set [4], 5.2 µg/mL (≈ 15.5 µM); in data set [5], 45.6 µg/mL (≈ 136 µM); in [6], 13 µg/mL (≈ 38.7 µM). The molecule further came in with a GI50 in data set [7] of 11.5 µg/mL (≈ 34.3 µM). Moreover, the LC50 is 3.9 µg/mL (≈ 11.6 µM) in data set [17] and 14.2 µg/mL (≈ 42.3 µM) in [16]. The total growth inhibition concentration (TGI) in data set [9] is 5.8 µg/mL (≈ 17.3 µM); in [10], > 250 µg/mL; in [11], 5.6 µg/mL (≈ 16.7 µM); in [12], 23.3 µg/mL (≈ 69.4 µM); in [13] it was 153 µg/mL (≈ 456 µM); in data set [14], 21.9 µg/mL (≈ 65.3 µM). Also, the total growth inhibition concentration (TGI) in [15] was found to be 14 µg/mL (≈ 41.7 µM); in data set [18], 10.6 µg/mL (≈ 31.6 µM).

For orientation: GI50 means the concentration at which growth is held to half of that of the control. One may read the LC50 as the concentration that kills 50% of the test population. The TGI is the concentration at which net growth stops.
